Reference: ChEMBL document CHEMBL4811317, “Inhibitory activities of anthraquinone and xanthone derivatives against transthyretin amyloidogenesis” (Bioorg Med Chem, 2021)
Values after ≈ are worked out from the molar mass of the structure shown. Active and inactive are the calls of the source. No cut-off for these calls is given here.

How the values were obtained:
Transthyretin = Transthyretin (Homo sapiens, UniProt P02766, V50M); assay: Inhibition of acid-mediated aggregation of TTR V30M mutant (unknown origin) expressed in Escherichia coli pretreated for 30 mins at pH 7 followed by protein dilution in acetate buffer and further incubated for 96 hrs at pH 4.6 by thioflavin-T fluorescence assay
[1] = AUC infinity in Sprague-Dawley rat at 0.1 mg/kg, iv measured up to 8 hrs by LC-MS/MS analysis; format: ADME, organism-based; set-up: route intravenous, dose 0.1 mg/kg, time <=8; conditions: in vivo
[2] = Permeability of the compound at 10 uM measured after 4 hrs by PAMPA based LC-MS analysis; format: ADME; conditions: read-out: permeability
Procedure, shortened: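 PAMPA on pre-coated plates: donor 10 μM compound in 5% DMSO/0.1 M phosphate pH 6.4, acceptor 5% DMSO/0.1 M phosphate pH 7.4; 4 h at 37 °C without agitation. Donor, acceptor and initial donor solutions quantified by LC-MS/MS; recovery above 90%. Antipyrine, metoprolol, sulfasalazine as references. At least two technical replicates.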

[3] = Metabolic stability in Sprague-Dawley rat liver microsomes assessed as residual rate at 1 uM preincubated for 5 mins followed by NADPH addition and measured after 30 mins by LC-MS/MS analysis; format: ADME, Microsome; conditions: time 35 min, read-out: Stabilty
Procedure, shortened: (§1)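 Rat liver microsomes 0.2 mg/mL with 1 μM compound, 1 mM EDTA, 0.1 M phosphate pH 7.4; 5 min preincubation, then 1 mM NADPH (final) added, 30 min at 37 °C, 60 rpm. Quenched in cold acetonitrile/internal standard, supernatant by LC-MS/MS against time zero. CLint scaled with 44.8 mg protein/g liver, 40.0 g liver/kg. At least two technical replicates.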

[4] = Total clearance in Sprague-Dawley rat at 0.1 mg/kg, iv measured up to 8 hrs by LC-MS/MS analysis; format: ADME, organism-based; conditions: in vivo
Procedure, shortened: (§2)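 Male Sprague Dawley rats (7 weeks old, n = 2) given compound in 10% DMSO/0.1 M phosphate pH 8.5, i.v. or p.o. Caudal-vein blood at 5 min (i.v.), 15, 30 min, 1, 2, 4, 8 h; plasma precipitated with acetonitrile/IS, LC-MS/MS. Non-compartmental analysis; bioavailability = AUC∞(p.o.)/AUC∞(i.v.).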

[5] = AUC (0 to 8 hrs) in Sprague-Dawley rat at 0.1 mg/kg, po measured up to 8 hrs by LC-MS/MS analysis; format: ADME, organism-based; set-up: route oral, dose 0.1 mg/kg, time <=8; conditions: in vivo
[6] = Cmax in Sprague-Dawley rat at 0.1 mg/kg, iv measured up to 8 hrs by LC-MS/MS analysis; format: ADME, organism-based; set-up: route intravenous, dose 0.1 mg/kg, time <=8; conditions: in vivo; procedure, shortened: as §2
[7] = Intrinsic clearance in Sprague-Dawley rat liver microsomes at 1 uM preincubated for 5 mins followed by NADPH addition and measured after 30 mins by LC-MS/MS analysis; format: ADME, Microsome; conditions: time 35 min, read-out: CLH; procedure, shortened: as §1
[8] = AUC (0 to 8 hrs) in Sprague-Dawley rat at 0.1 mg/kg, iv measured up to 8 hrs by LC-MS/MS analysis; format: ADME, organism-based; set-up: route intravenous, dose 0.1 mg/kg, time <=8; conditions: in vivo
[9] = Metabolic stability in Sprague-Dawley rat liver microsomes assessed as residual rate at 1 uM measured after 30 mins by LC-MS/MS analysis; format: ADME, Microsome; conditions: read-out: Stabilty
[10] = Aqueous solubility of the compound in pH 1.2 JP1 fluid measured after 4 hrs ny HPLC-UV analysis; format: physicochemical
Procedure, shortened: (§3)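 Test compound diluted from 10 mM DMSO stock 2:165 into JP 1st fluid (pH 1.2) or JP 2nd fluid (pH 6.8); mixed 4 h at 37 °C with rotation at 1000 rpm, then filtered through 0.45 μm PVDF by centrifugation. At least two technical replicates.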

[11] = Tmax in Sprague-Dawley rat at 0.1 mg/kg, po measured up to 8 hrs by LC-MS/MS analysis; format: ADME, organism-based; conditions: in vivo; procedure, shortened: as §2
[12] = Bioavailability in Sprague-Dawley rat at 0.1 mg/kg, iv measured up to 8 hrs by LC-MS/MS analysis; format: ADME, organism-based; conditions: in vivo; procedure, shortened: as §2
[13] = Cmax in Sprague-Dawley rat at 0.1 mg/kg, po measured up to 8 hrs by LC-MS/MS analysis; format: ADME, organism-based; set-up: route oral, dose 0.1 mg/kg, time <=8; conditions: in vivo; procedure, shortened: as §2
[14] = Aqueous solubility of the compound in pH 6.8 JP2 fluid measured after 4 hrs by HPLC-UV analysis; format: physicochemical; procedure, shortened: as §3
[15] = Protein binding in Sprague-Dawley rat plasma assessed as unbound fraction at 1 uM measured after 4 hrs by equilibrium dialysis assay; format: ADME, cell-free
Procedure, shortened: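 Rat plasma spiked at 1 μM, equilibrium dialysis (8K MWCO) against 0.1 M phosphate pH 7.4 for 4 h at 37 °C, 1000 rpm. Unbound fraction = buffer/plasma concentration ratio. At least two technical replicates.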

[16] = molecular target: Transthyretin (Homo sapiens) (UniProt P02766); assay: Binding affinity to TTR V30M mutant (unknown origin) expressed in Escherichia coli by isothermal titration calorimetry
[17] = Elimination half life in Sprague-Dawley rat at 0.1 mg/kg, iv measured up to 8 hrs by LC-MS/MS analysis; format: ADME, organism-based; conditions: in vivo, read-out: beta t1/2 (converted); procedure, shortened: as §2
[18] = Volume of distribution at steady state in Sprague-Dawley rat at 0.1 mg/kg, iv measured up to 8 hrs by LC-MS/MS analysis; format: ADME, organism-based; conditions: in vivo, read-out: Vdss; procedure, shortened: as §2
[19] = Volume of distribution at steady state in Sprague-Dawley rat at 1 mg/kg, iv measured up to 8 hrs by LC-MS/MS analysis; format: ADME, organism-based; conditions: in vivo, read-out: Vdss; procedure, shortened: as §2
[20] = Bioavailability in Sprague-Dawley rat at 1 mg/kg, iv measured up to 8 hrs by LC-MS/MS analysis; format: ADME, organism-based; conditions: in vivo; procedure, shortened: as §2
[21] = Cmax in Sprague-Dawley rat at 1 mg/kg, iv measured up to 8 hrs by LC-MS/MS analysis; format: ADME, organism-based; set-up: route intravenous, dose 1 mg/kg, time <=8; conditions: in vivo; procedure, shortened: as §2
[22] = Elimination half life in Sprague-Dawley rat at 1 mg/kg, po measured up to 8 hrs by LC-MS/MS analysis; format: ADME, organism-based; conditions: in vivo, read-out: beta t1/2 (converted); procedure, shortened: as §2
[23] = Cmax in Sprague-Dawley rat at 1 mg/kg, po measured up to 8 hrs by LC-MS/MS analysis; format: ADME, organism-based; set-up: route oral, dose 1 mg/kg, time <=8; conditions: in vivo; procedure, shortened: as §2
[24] = Elimination half life in Sprague-Dawley rat at 1 mg/kg, iv measured up to 8 hrs by LC-MS/MS analysis; format: ADME, organism-based; conditions: in vivo, read-out: beta t1/2 (converted); procedure, shortened: as §2
[25] = Total clearance in Sprague-Dawley rat at 1 mg/kg, iv measured up to 8 hrs by LC-MS/MS analysis; format: ADME, organism-based; conditions: in vivo; procedure, shortened: as §2
[26] = AUC infinity in Sprague-Dawley rat at 1 mg/kg, iv measured up to 8 hrs by LC-MS/MS analysis; format: ADME, organism-based; set-up: route intravenous, dose 1 mg/kg, time <=8; conditions: in vivo
[27] = Tmax in Sprague-Dawley rat at 1 mg/kg, po measured up to 8 hrs by LC-MS/MS analysis; format: ADME, organism-based; conditions: in vivo; procedure, shortened: as §2
[28] = AUC infinity in Sprague-Dawley rat at 1 mg/kg, po measured up to 8 hrs by LC-MS/MS analysis; format: ADME, organism-based; set-up: route oral, dose 1 mg/kg, time <=8; conditions: in vivo

SMILES: CC(=O)Oc1cccc2c1C(=O)c1c(OC(C)=O)cc(C(=O)O)cc1C2=O [DIACEREIN]
- IC50 (Transthyretin): 5.4 µM

SMILES: O=C(O)c1ccc2c(=O)c3ccccc3oc2c1
- IC50 (Transthyretin): 19 µM

SMILES: O=C1c2ccccc2C(=O)c2c(O)c(O)cc(O)c21 [PURPURIN]
- IC50 (Transthyretin): 12 µM

SMILES: CC(C)=CCc1c(O)cc2oc3cc(O)c(O)c(CC=C(C)C)c3c(=O)c2c1O
- IC50 (Transthyretin): 10 µM

SMILES: O=C(O)c1ccc2nc(-c3cc(Cl)cc(Cl)c3)oc2c1
- AUC(0-inf) [1]: 4330 ng·h/mL
- Papp at 4 h, 10 µM [2]: > 50 ×10⁻⁶ cm/s
- remaining at 0.5 h, 1 µM [3]: 88%
- clearance [4]: 0.383 mL/min/kg
- AUC(0-t) [5]: 956 ng·h/mL
- Cmax [6]: 537 ng/mL
- CLint scaled at 1 µM [7]: 38.7 mL/min/kg
- AUC(0-t) [8]: 1710 ng·h/mL
- remaining at 0.5 h, 1 µM [9]: 88%
- solubility at 4 h [10]: 0.088 µM (≈ 0.0271 µg/mL)
- Tmax [11]: 8 h
- bioavailability [12]: 55.8%
- Cmax [13]: 163 ng/mL
- solubility at 4 h [14]: > 100 µM
- fraction unbound at 4 h, 1 µM [15]: 0.0051
- Activity [16]: Active
- half-life [17]: 12 h
- Vd [18]: 0.375 L/kg

SMILES: O=C(O)c1ccc2oc3ccccc3c(=O)c2c1
- IC50 (Transthyretin): 22 µM

SMILES: Cc1ccc2oc3ccccc3c(=O)c2c1
- IC50 (Transthyretin): > 100 µM

SMILES: O=C1c2ccccc2C(=O)c2c1ccc(O)c2O [ATHRAQUINONES A]
- IC50 (Transthyretin): > 100 µM

SMILES: O=C(O)c1cc(Cl)c2c(c1)C(=O)c1ccccc1C2=O
- IC50 (Transthyretin): 12 µM

SMILES: O=C1c2cccc(O)c2C(=O)c2c(O)cccc21 [DANTHRON]
- IC50 (Transthyretin): > 100 µM

SMILES: Cc1cc(C(=O)O)cc2c(=O)c3ccccc3oc12
- Papp at 4 h, 10 µM [2]: 18 ×10⁻⁶ cm/s
- remaining at 0.5 h, 1 µM [3]: 88%
- Vd [19]: 0.148 L/kg
- bioavailability [20]: 34.9%
- Cmax [21]: 19200 ng/mL
- half-life [22]: 4.4 h
- CLint scaled at 1 µM [7]: 35.7 mL/min/kg
- Cmax [23]: 476 ng/mL
- IC50 (Transthyretin): 6.5 µM
- remaining at 0.5 h, 1 µM [9]: 88%
- half-life [24]: 2.4 h
- solubility at 4 h [10]: 2 µM (≈ 0.508 µg/mL)
- clearance [25]: 2.22 mL/min/kg
- solubility at 4 h [14]: > 100 µM
- fraction unbound at 4 h, 1 µM [15]: 0.0073
- AUC(0-inf) [26]: 7520 ng·h/mL
- Activity [16]: Active
- Tmax [27]: 0.25 h
- AUC(0-inf) [28]: 2620 ng·h/mL
